Series [1] can be described thus: Cytotoxicity against HUVEC measured after 48 hrs by MTT assay. The format is toxicity, cell-based. Particulars: human, HUVEC cells. Summed up: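 HUVECs were seeded at 5×10^3 cells/well for 24 h, then exposed to compounds dissolved in DMSO for 48 h. MTT (5 mg/ml) was added for 4 h, cells solubilized in DMSO and OD read at 490 nm. IC50 was derived from mean OD of triplicate tests.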
(In general: Tetrazolium assays rely on reduction of a dye to a coloured formazan, in cell work by metabolically active cells.)

Series [2] in a line: Antioxidant activity against H2O2-induced oxidative stress in rat PC12 cells assessed as viable cells at 100 uM pretreated for 0.5 hrs followed by H2O2 challenge measured after 2 hrs by MTT assay (reference value: 25.47%). The format is functional. Conditions: PC-12, read-out: Activity.
For series [3], the species on record is Rattus norvegicus. The series is described as follows: Cytotoxicity against rat PC12 cells at 200 uM measured after 48 hrs by MTT assay. The format is toxicity, cell-based. Conditions: pc-12, 48 h.
Series [4] is filed under the species Rattus norvegicus. The series is described as follows: Cytotoxicity against rat PC12 cells at 100 uM measured after 48 hrs by MTT assay. The format is toxicity, cell-based. Particulars: pc-12, 48 h.
Series [5] can be described thus: Antioxidant activity assessed as ABTS radical scavenging activity measured after 10 mins by ABTS assay. The format is functional. A digest of the protocol: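 ABTS (10 mM in sodium acetate) oxidised with H2O2 and held 12 h in the dark. It was diluted to A650 0.70 and mixed with compound, shaken 30 s, and A650 read after 10 min. EC50 by nonlinear regression from three independent experiments.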

Series [6] deals with PC-12. The series is described as follows: Cytoprotective activity against H2O2-induced oxidative stress in rat PC12 cells assessed as lactate dehydrogenase release at 10 uM pretreated for 30 mins followed by H2O2 challenge measured after 2 hrs by spectrophotometric method (reference value: 479.77 U/L). The format is functional.
A short description of series [7]: Antioxidant activity assessed as vitamin-c equivalent measured after 20 mins by FRAP assay. The format is functional.
Series [8] is described as follows: Antioxidant activity against H2O2-induced oxidative stress in rat PC12 cells assessed as GSH level per gram of protein at 10 uM pretreated for 0.5 hrs followed by H2O2 challenge measured after 2 hrs by GSH peroxidase assay (reference value: 59.93 umol). The format is functional, PC-12.
Series [9] in a line: Antioxidant activity against H2O2-induced oxidative stress in rat PC12 cells assessed as 8-OHdG level at 10 uM pretreated for 0.5 hrs followed by H2O2 challenge measured after 2 hrs (reference value: 123.97 ng/L). The format is functional, PC-12.
The subject of series [10] is PC-12. The series is described as follows: Cytoprotective activity against H2O2-induced oxidative stress in rat PC12 cells assessed as late apoptotic cells at 10 uM pretreated for 0.5 hrs followed by H2O2 challenge measured after 2 hrs by Annexin-V-FITC/propidium iodide staining based flow cytometry (reference value: 2.3 %). The format is functional. A general note: Flow cytometry measures light scatter and fluorescence of single cells or particles in a stream.

Series [11] has as its system PC-12. In words: Cytoprotective activity against H2O2-induced oxidative stress in rat PC12 cells assessed as early apoptotic cells at 10 uM pretreated for 0.5 hrs followed by H2O2 challenge measured after 2 hrs by Annexin-V-FITC/propidium iodide staining based flow cytometry (reference value: 1.1 %). The format is functional.
Series [12] deals with PC-12. In words: Cytoprotective activity against H2O2-induced oxidative stress in rat PC12 cells assessed as viable cells at 10 uM pretreated for 0.5 hrs followed by H2O2 challenge measured after 2 hrs by Annexin-V-FITC/propidium iodide staining based flow cytometry (reference value: 94.1 %). The format is functional. Particulars: read-out: Activity.
The test system of series [13] is PC-12. The series is described as follows: Cytoprotective activity against H2O2-induced oxidative stress in rat PC12 cells assessed as necrotic cells at 10 uM pretreated for 0.5 hrs followed by H2O2 challenge measured after 2 hrs by Annexin-V-FITC/propidium iodide staining based flow cytometry (reference value: 2.4 %). The format is functional.
Series [14] relates to PC-12. In words: Cytoprotective activity against H2O2-induced oxidative stress in rat PC12 cells assessed as morphological changes at 10 uM pretreated for 0.5 hrs followed by H2O2 challenge measured after 2 hrs. The format is functional, cell-based. Summed up:
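PC12 cells were handled as in the H2O2/MTT model: compound at 10 µM for 0.5 h, then H2O2 (100 µM) for 2 h. Morphology (shrinkage, blebbing) was viewed at 200×. Control cells received medium with 0.1% DMSO only. Gallic acid (10 µM) was the positive control.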

Calls of active or inactive are those of the source. The rule behind the calls is not given here.

Usually IC50 stands for the midpoint of a concentration-inhibition curve. `CC1(C)C=Cc2c(O)cc(O)c(C(=O)/C=C/c3ccc(O)cc3)c2O1`: the IC50 at 48 h in series [1] is 41.1 µM. Besides, the viability at 100 µM in series [2] was found to be 20.6%. Besides, the Activity result in the series filed under Rattus norvegicus [3] and in the series filed under Rattus norvegicus [4] was “Toxic” each time.
`CC1(C)C=Cc2c(O)cc(O)c(C(=O)/C=C/c3ccc(O)c(O)c3O)c2O1`: in [2], the viability at 100 µM stood at 84%.
The term EC50 denotes the midpoint of the concentration-response curve. `O=C(O)c1cc(O)c(O)c(O)c1` [GALLIC ACID]: the EC50 in series [5] came out at 350 nM. Besides, the Activity in the series with PC-12 [6] is 326.59 U/L; in series [7], 531 mgequiv/mmol; in series [8], 99.73 µmol; in [9], 85.7 ng/L; in the series on PC-12 [10], 13.4%; with PC-12 [11] it was 0.5%. For the same molecule, in the series with PC-12 [13], the Activity amounted to 4.2%. Moreover, the viability at 100 µM in [2] is 88.9%. The viability at 10 µM in the series with PC-12 [12] worked out at 81.9%.
`CC(C)=CCc1c(O)cc(O)c(C(=O)/C=C/c2ccc(O)cc2)c1O` [DEMETHYLXANTHOHUMOL] displayed an IC50 at 48 h in series [1] of 18.9 µM. Moreover, the Activity entry in the series listed under Rattus norvegicus [3] and in the series listed under Rattus norvegicus [4] was “Toxic” each time.
Take `CC1(C)C=Cc2c(O)c(Cc3c(O)c4c(c(C(=O)/C=C/c5cccc(O)c5O)c3O)OC(C)(C)C=C4)c(O)c(C(=O)/C=C/c3cccc(O)c3O)c2O1`: the viability at 100 µM in [2] was found to be 77.5%.
Still for that read-out and setting: next, `CC1(C)C=Cc2c(O)c(Cc3c(O)c4c(c(C(=O)/C=C/c5ccc(O)cc5)c3O)OC(C)(C)C=C4)c(O)c(C(=O)/C=C/c3ccc(O)cc3)c2O1`: 44.9%; `CC1(C)C=Cc2c(O)c(Cc3c(O)c4c(c(C(=O)/C=C/c5ccc(O)cc5O)c3O)OC(C)(C)C=C4)c(O)c(C(=O)/C=C/c3ccc(O)cc3O)c2O1`: 43.4%.
In the case of `CC1(C)C=Cc2c(O)c(Cc3c(O)c4c(c(C(=O)/C=C/c5ccc(O)c(O)c5O)c3O)OC(C)(C)C=C4)c(O)c(C(=O)/C=C/c3ccc(O)c(O)c3O)c2O1`, the EC50 in series [5] stood at 540 nM. The Activity in the series on PC-12 [6] was found to be 251.45 U/L; in series [7] it was 648 mgequiv/mmol; in [8] it was 105.71 µmol; in [9], 62.8 ng/L; with PC-12 [10], 2.7%; in the series with PC-12 [11], 1.1%. The Activity with PC-12 [13] is on record as 0.5%. Moreover, the viability at 100 µM in [2] is 85.2%. The outcome in the series on PC-12 [14] was Active. Moreover, in the series with PC-12 [12], the viability at 10 µM came to 95.6%.
On to `CC1(C)C=Cc2c(O)cc(O)c(C(=O)/C=C/c3cccc(O)c3O)c2O1`, for which the viability at 100 µM in series [2] is 54.5%.
For the molecule `CC1(C)C=Cc2c(O)cc(O)c(C(=O)/C=C/c3ccc(O)cc3O)c2O1`, in series [2], the viability at 100 µM turned out to be 24.1%.

(Values after ChEMBL document CHEMBL3877262, “Synthesis and antioxidant evaluation of desmethylxanthohumol analogs and their dimers” (Eur J Med Chem, 2017).)
